From paper PMC4278051 (Journal of Breast Cancer, 2014)

How the values were obtained:
TRPV1 [1] = conditions: ref 23 (Rigoni et al.); cited from earlier work
MCF-7 cells = assay: MTT reduction proliferation assay; type: cell-based, human; conditions: 2, 24, 48 and 72 hours; for MCF-7 cell growth rate / viability compared to the controls (MTT): increasing concentrations (10^-10-10^-4 M capsaicin, capsazepine; 10^-10-10^-6 M RTX, 5-I-RTX), p<0.05, n=6
Procedure, shortened: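 MCF-7 cells grown in DMEM with 20% FBS were seeded at 5×10^3 cells/100 µL in 96-well plates. Cells were exposed to test compound at increasing concentrations (10-10 up to 10^-4 or 10^-6 M, by compound) and assayed at 2, 24, 48 and 72 h. MTT was added for 4 h at 37 °C, 5% CO2, and formazan was dissolved in DMSO for 10 min at RT. OD was read at 570 nm (n=6, mean±SEM) and analysed by Kruskal-Wallis with Dunn post-test.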

[2] = target: transient receptor potential vanilloid 1 (Homo sapiens, UniProt Q8NER1); assay: Competition; conditions: inhibition of 1.2 nM ^3[H]RTX binding, MCF-7 membranes, Cheng-Prussoff
TRPV1 [3] = target: T1, TRPV1 (Homo sapiens, UniProt Q8NER1); assay: Inhibition of RTX induced ^45Ca^2+ uptake by antagonists in MCF-7; type: cell-based; conditions: in the presence of RTX 2 nM, n=4
TRPV1 [4] = target: T1, TRPV1; assay: ^45Ca^2+ uptake assay, stimulation by agonists in MCF-7; type: cell-based; conditions: for E max of Ca^2+ uptake: 20 minutes at 37℃, 10^-11-10^-3 M, n=4

T1 sequence (Q8NER1 whole entry): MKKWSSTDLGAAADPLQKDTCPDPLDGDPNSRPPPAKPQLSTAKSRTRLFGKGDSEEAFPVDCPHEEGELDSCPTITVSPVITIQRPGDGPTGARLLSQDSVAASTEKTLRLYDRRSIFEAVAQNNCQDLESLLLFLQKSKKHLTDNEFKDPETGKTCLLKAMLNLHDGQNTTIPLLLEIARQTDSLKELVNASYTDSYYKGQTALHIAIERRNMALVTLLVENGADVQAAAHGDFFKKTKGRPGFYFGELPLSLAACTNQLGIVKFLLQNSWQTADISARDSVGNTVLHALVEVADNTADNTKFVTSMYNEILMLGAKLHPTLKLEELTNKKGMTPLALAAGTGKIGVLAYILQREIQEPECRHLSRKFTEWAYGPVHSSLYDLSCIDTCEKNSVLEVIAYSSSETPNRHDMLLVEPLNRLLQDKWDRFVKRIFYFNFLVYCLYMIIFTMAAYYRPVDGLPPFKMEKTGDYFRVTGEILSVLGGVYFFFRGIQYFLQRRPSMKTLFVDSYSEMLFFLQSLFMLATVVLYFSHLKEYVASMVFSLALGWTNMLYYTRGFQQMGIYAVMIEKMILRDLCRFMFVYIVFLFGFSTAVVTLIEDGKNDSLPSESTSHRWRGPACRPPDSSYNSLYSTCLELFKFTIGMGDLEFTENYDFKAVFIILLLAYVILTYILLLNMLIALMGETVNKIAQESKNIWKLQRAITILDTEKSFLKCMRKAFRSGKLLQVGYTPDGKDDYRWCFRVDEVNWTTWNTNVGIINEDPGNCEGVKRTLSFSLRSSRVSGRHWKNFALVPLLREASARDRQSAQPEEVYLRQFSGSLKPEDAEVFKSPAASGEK
Chain of transient receptor potential vanilloid 1 (Q8NER1 whole entry): as above

SMILES	Potency relative to the antagonist capsazepine (times more potent) (TRPV1 [1])	MCF-7 cell growth rate / viability compared to the controls (MTT) (MCF-7 cells)	Ki [2]	E max of Ca^2+ influx inhibition (TRPV1 [3])	EC50 (TRPV1 [4])	Agonist character at TRPV1 expressed in MCF-7, from E max of calcium uptake (TRPV1 [4]; ^45Ca^2+ uptake)	E max of Ca^2+ uptake (TRPV1 [4]; ^45Ca^2+ uptake)	Time dependence of MCF-7 growth inhibition (MTT) (MCF-7 cells)
C=C(C)[C@]12C[C@@H](C)[C@@]34O[C@](Cc5ccccc5)(O[C@@H]1[C@@H]3C=C(COC(=O)Cc1cc(I)c(O)c(OC)c1)C[C@]1(O)C(=O)C(C)=C[C@@H]41)O2 [5-I-RTX, 5-iodoresiniferatoxin]	20	significant decrease	0.056 nM	108.3%	–	–	–	–
CCCCC/C=C\C/C=C\C/C=C\C/C=C\CCCC(=O)NCCO [Anandamide, anandamide]	–	–	–	–	110 nM	full agonist	557.0 cpm	–
COc1cc(CNC(=O)CCCC/C=C/C(C)C)ccc1O [Capsaicin, capsaicin]	–	significant decrease	–	–	–	–	478.8 cpm	–
Oc1cc2c(cc1O)CN(C(=S)NCCc1ccc(Cl)cc1)CCC2 [Capsazepine, capsazepine]	–	significant decrease	–	–	–	–	–	–
C=C(C)[C@]12C[C@@H](C)[C@@]34O[C@](Cc5ccccc5)(O[C@@H]1[C@@H]3C=C(COC(=O)Cc1ccc(O)c(OC)c1)C[C@]1(O)C(=O)C(C)=C[C@@H]41)O2 [RTX, resiniferatoxin]	–	significant decrease	–	–	24 nM	–	777.0 cpm	time-dependent behavior
